HCV NS3 hel inh: inhibitors of Hepatitis C virus NS3 helicase; NS3 helicase DNA unwinding, Cy5 molecular beacon fluorescence; inhibition, % at 10.9 µM; hit rate 0.56% among 290,000;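 active = inhibition above the mean of all tested compounds plus 3 SD, set per campaign, cut at about 35% in these data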;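 note: 0% = DMSO wells and 100% = thioflavine S control wells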
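System: HCV NS3 helicase fragment; control set: DMSO and thioflavine S; technique: Cy5 fluorescence at 0 and 60 min, beacon hairpin quenching; reagent: beacon DNA duplex substrate plus ATP; replicates: singlicate; schedule: 1 h reaction at 25 °C, ATP-initiated; medium: MOPS buffer pH 6.5 with MgCl2, DTT, Tween20, BSA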
ZTA counter: counter-screen for EBNA-1 inhibitors: inhibitors of Epstein-Barr virus ZTA; AID 2234; inhibition, % at 11 µM; ZTA-DNA binding, fluorescence polarization; hit rate 0.15% among 320,000; in the data active = inhibition above about 33%
Target sequence (P03206 whole entry, looked up): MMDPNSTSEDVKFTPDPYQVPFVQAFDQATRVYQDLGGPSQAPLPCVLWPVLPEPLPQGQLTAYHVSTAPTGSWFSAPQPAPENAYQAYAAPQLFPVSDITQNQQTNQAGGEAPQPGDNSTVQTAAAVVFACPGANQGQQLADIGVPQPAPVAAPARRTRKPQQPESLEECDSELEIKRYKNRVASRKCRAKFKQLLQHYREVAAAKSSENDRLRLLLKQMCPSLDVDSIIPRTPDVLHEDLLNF
EBNA-1 inh: blocks EBNA-1 binding to DNA; EBNA-1 DNA binding, fluorescence polarization; inhibition, % at 14.8 µM; hit rate 0.34% among 300,000; in the data active = inhibition above about 28%
PfM18AAP inh: blocks P. falciparum M18 aspartyl aminopeptidase. inhibition, % at 7.35 µM. hit rate 1.2% among 290,000. AID 1822. recombinant PfM18AAP, H-Glu-NHMec fluorogenic cleavage;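 active = inhibition above the campaign mean inhibition over all tested compounds plus 3 SD, cut at about 28% in these data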;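 note: 0% = plate median of test compound wells and 100% = 2 mM ZnCl2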
HCV core dimer: HCV core protein dimerization inhibition. hit rate 0.33% among 300,000. inhibition, % at 5 µM. TR-FRET GST/Flag-core106 dimerization, 1536-well;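 active = inhibition above the mean of all tested compounds plus 3 SD, set per screening campaign, cut at about 45% in these data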
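Material: Tagged HCV core106 pair (GST and Flag) | Amount: GST-core106 13.5 nM, Flag-core106 17 nM | Medium: KF-containing HEPES buffer, pH 7.45, DTT, CHAPS, BSA | Reagent: Eu donor and XL665 acceptor anti-tag antibodies | Schedule: 4 h at 22.5 °C | Technique: Time-resolved FRET, ex 340 nm, em 617 and 671 nm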
ALR inh: human ALR oxidase inhibition via reduced H2O2. P55789. purified ALR, DTT oxidation, H2O2 HRP-luminol luminescence. inhibition, % (test concentration not listed). hit rate 3.8% among 290,000. AID 485317;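 active = mean replicate inhibition above about 79%, with every replicate also reaching it, limit read from the data; inconclusive = only one of the two criteria met; inactive = mean below limit and not every replicate reaching it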
Target sequence (P55789 whole entry, looked up): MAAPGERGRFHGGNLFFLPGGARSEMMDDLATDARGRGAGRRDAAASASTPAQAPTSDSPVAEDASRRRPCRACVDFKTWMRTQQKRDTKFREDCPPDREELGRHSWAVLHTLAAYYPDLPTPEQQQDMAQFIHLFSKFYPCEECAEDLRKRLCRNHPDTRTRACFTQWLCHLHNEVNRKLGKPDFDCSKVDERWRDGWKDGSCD
* marks the source's active call; other numbers are inactive results; u = inconclusive; x = no result shown. Rows were chosen to be rich in hits. Some 5.2% of all compounds tested hit in one or more screens of this group.

SMILES	HCV NS3 hel inh	ZTA counter	EBNA-1 inh	PfM18AAP inh	HCV core dimer	ALR inh
O=C(N/N=C/c1ccc(N2CCOCC2)s1)c1ccccc1Cl	6.2	-8.1	-10.2	14.4	-1.5	87.6*
O=C(O)c1cc(NCc2ccc3c(c2)OCO3)ccc1N1CCOCC1	4.9	-6.0	3.5	11.5	-2.5	79.0*
CC(=O)Nc1cccc(N2C(=O)CCC2=O)c1	-3.2	2.9	-5.3	-6.9	-0.4	-12.1
Cc1ccc(NC(=O)C2C3CCC(O3)C2C(=O)O)cc1Cl (stereo not drawn)	-14.4	13.9	7.4	-3.9	1.0	0.1
COc1ccc(CN(C)CC(=O)Nc2ccccc2C(=O)NC2CC2)cc1	x	-2.1	x	x	x	-2.6
Cc1ccc(C(=O)CC(=O)c2ccccc2)cc1	30.6	18.3	13.3	3.9	7.6	0.7
O=C(O)c1ccccc1-c1ccccc1C(=O)Nc1ccc2c(c1)CCC2	13.6	9.3	5.6	-4.0	9.3	26.2
Cc1ccc(N2C(=O)c3sc4nnc(C)c(=O)n4c3C2=O)cc1	-0.6	-1.9	6.3	-4.1	4.6	98.5*
Cc1cccc(N2CCN(C(=O)C3CC(=O)N(C4CCCC4)C3)CC2)c1C (stereo not drawn)	10.6	-14.8	-1.3	-5.0	-2.1	-3.4
O=C(Nc1ccc(Cl)cc1F)C1CC1	1.1	-1.7	-9.3	5.9	1.9	-5.7
COC(=O)CC1C(=O)NCCN1C(=O)c1cc(OC)c(OC)cc1OC (stereo not drawn)	-13.4	14.5	6.2	-12.7	7.7	x
O=[N+]([O-])c1ccc(Cl)c(/C=N/n2c(COc3ccccc3)n[nH]c2=S)c1	-2.3	-2.8	-4.6	4.3	-1.8	95.8*
CCOC(=O)N/N=C/c1ccc(N2CCOCC2)s1	7.0	-12.3	-7.6	-0.4	-21.1	98.6*
Cc1cccc(C)c1OCC(=O)Nc1ncn[nH]1	-0.4	-17.9	-12.9	29.2*	4.0	-3.6
C/C(CCC(C)C)=N\NC(=S)Nc1cc(S(=O)(=O)N2CCOCC2)ccc1N1CCOCC1	-12.2	0.7	-2.1	28.2*	11.6	7.5
CN(CC(=O)Nc1ccc(Cl)cc1)C(=O)Cc1c(F)cccc1Cl	0.0	13.1	4.8	-0.2	5.4	-24.6
CCOCCn1c(=O)c2c(nc3n2CCCN3CCc2ccccc2)n(C)c1=O	9.2	-6.6	-11.7	7.6	-16.2	2.3
Nc1nc(N2CCN(c3ccccc3)CC2)n[nH]1	-3.0	-5.6	-16.4	6.4	7.3	99.7*
O=C(O)c1ccccc1C(=O)O	x	-9.9	x	x	x	0.7
CCOc1cc(/C=N/Nc2cc(C)nc(-n3nc(C)cc3C)n2)ccc1O	-6.6	-8.3	1.7	22.5	1.8	-2.2
CC1=Nc2nc(N3CCCCC3)c(C#N)c3c4c(nc(c23)N1)N(c1ccc(C(C)C)cc1)C(=O)C4	30.1	5.0	2.6	-1.2	46.2*	-12.1
CCOC(=O)CSC1=NC(=O)/C(=C\c2ccc(OC(C)=O)cc2)S1	0.0	-1.3	-5.1	-6.0	-2.5	99.9*
O=C(NN=C1CCCC1)c1ccc(O)cc1O	13.7	-7.4	-2.5	31.0*	-15.7	73.7
Cc1nn(CC(C)C(=O)N2CCN(S(=O)(=O)c3ccc(Cl)cc3)CC2)c(C)c1C (stereo not drawn)	-0.5	-12.4	-14.9	-7.0	-21.2	43.5
CC(=O)Oc1cc2oc(=O)cc(C)c2cc1Cl	-8.9	-11.8	-1.3	5.2	1.6	96.9*
SMILES	HCV NS3 hel inh	ZTA counter	EBNA-1 inh	PfM18AAP inh	HCV core dimer	ALR inh
COC(=O)CSc1nnc(-c2ccc(S(=O)(=O)N3CCC(C)CC3)cc2)o1	-0.3	6.4	0.9	0.5	1.5	-2.7
O=C(NCSc1ccncn1)c1ccccc1	-3.1	-6.9	-1.7	2.1	-1.4	98.7*
O=C(COC(=O)c1ccc(Br)cc1)NCc1ccc(F)cc1	-3.7	14.2	2.6	4.8	5.5	-5.8
COc1ccc(-c2cc(=O)oc3cc(OCC(=O)NCc4ccccn4)ccc23)cc1	9.0	-7.4	-6.7	3.0	-5.2	x
CC1(C)Cc2c(cnn2-c2ccccc2)C(NC(=O)CCCN2CCCC2=O)C1 (stereo not drawn)	7.0	10.0	5.6	2.5	3.8	7.0
CCOc1cc(CNc2ccccc2SC)ccc1O	-0.7	13.0	4.0	11.6	-0.1	80.3*
Cc1cc(NC(=O)c2ccc([N+](=O)[O-])cc2)n(CCC#N)n1	1.4	10.0	-2.7	0.6	-5.5	x
Clc1ccccc1CSc1snnc1-c1ccccc1	-2.5	-10.2	0.7	-0.4	-0.8	97.7*

Screens (PubChem)
